Experimental data as given in article PMC8412899 (ACS Omega, 2021).

Assays:
[1] = In vivo PK characteristics; design: species or system mice; conditions: mouse, iv, 12.5 mg/kg
[2] = Atropoisomer stability in solution; format: physicochemical
[3] = system: human multiple myeloma cell line xenograft (AMO-1); assay: AMO-1 efficacy model; format: in vivo, mice; conditions: QD5, i.v. bolus; for %TGI (day): D14
Summary of the method: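 Female CB-17 SCID mice (6–7 weeks) received 5 × 10⁶ AMO-1 cells s.c. in the right flank, in 50:50 growth medium:Matrigel. At ~200 mm³ they were randomized, n = 8. Freshly prepared test compound in 20% HPbCD/25 mM HCl was given i.v. daily ×5. Calipers were read 2–3×/week; volume = length × width²/2. TGI was taken at the control group's last day and at maximum; TGD used a 500 mm³ median.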

MCL-1 = MCL-1 (Homo sapiens, UniProt Q07820); assay: QA; format: binding; conditions: QA MCL-1 Ki
cleaved PARP = assay: In vivo PD: increase of cleaved PARP in AMO1 xenografted mice; conditions: AMO1 xenografted mice, 16 h after i.v. bolus treatment at 12.5 mg/kg
Summary of the method: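 Female CB-17 SCID mice (6–7 weeks) were implanted s.c. with 5 × 10⁶ AMO-1 cells in 50:50 medium:Matrigel. At ~200 mm³ tumor volume they were randomized, n = 3 per group. Test compound in 20% HPbCD/25 mM HCl was given as a single 12.5 mg/kg i.v. bolus. Cleaved PARP increase was measured in tumors 16 h later.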

NCI-H929 cells = assay: MTT cell viability assay of NCI H929 cell line; format: cell-based; conditions: than 16a

MCL-1, sequence (Q07820 whole entry): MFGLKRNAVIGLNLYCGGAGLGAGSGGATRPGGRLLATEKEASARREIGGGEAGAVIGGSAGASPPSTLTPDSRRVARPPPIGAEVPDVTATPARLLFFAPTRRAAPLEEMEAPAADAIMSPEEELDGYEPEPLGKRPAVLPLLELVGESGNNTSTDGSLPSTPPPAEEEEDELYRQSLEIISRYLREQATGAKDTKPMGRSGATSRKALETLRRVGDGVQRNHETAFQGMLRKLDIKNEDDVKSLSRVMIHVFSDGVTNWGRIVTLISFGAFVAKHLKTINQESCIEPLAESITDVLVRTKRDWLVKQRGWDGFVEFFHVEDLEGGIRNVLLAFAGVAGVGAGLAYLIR

Row | AUC [1] [ng·h/mL] | clearance [1] [mL/min/kg] | Ki (MCL-1) [nM] | SMILES | atropoisomer stability [2] | time to reach 500 mm^3 (median of the group) ([3]; 6.25 mpk) | %TGI (day) ([3]; 6.25 mpk) | %TGI max (day) ([3]; 6.25 mpk, d7) | time to reach 500 mm^3 (median of the group) ([3]; 12.5 mpk) | %TGI (day) ([3]; 12.5 mpk) | %TGI max (day) ([3]; 12.5 mpk, d2) | PARP activation (fold) (cleaved PARP) | cellular activity, fold less (NCI-H929 cells) [fold]
1 | 34000 | 6 | – | COc1ccccc1-c1nccc(COc2ccccc2C[C@@H](Oc2ncnc3sc(-c4ccc(F)cc4)c(-c4ccc(OCCN5CCN(C)CC5)c(Cl)c4C)c23)C(=O)O)n1 [Compound 16a, (2R)-2-{[(5Sa)-5-{3-Chloro-2-methyl-4-[2-(4-methylpiperazin-1-yl)ethoxy]phenyl}-6-(4-fluorophenyl)thieno[2,3-d]pyrimidin-4-yl]oxy}-3-(2-{[2-(2-methoxyphenyl)pyrimidin-4-yl]methoxy}phenyl)propanoic Acid] | – | – | – | – | – | – | – | – | –
2 | 56000 | 2.5 | 0.036 | COc1ccccc1-c1nccc(COc2ccccc2C[C@@H](Oc2ncnc3oc(-c4ccc(F)cc4)c(-c4ccc(OCCN5CCN(C)CC5)c(Cl)c4C)c23)C(=O)O)n1 [Compound 24, (2R)-2-{[5-{3-Chloro-2-methyl-4-[2-(4-methylpiperazin-1-yl)ethoxy]phenyl}-6-(4-fluorophenyl)furo[2,3-d]pyrimidin-4-yl]oxy}-3-(2-{[2-(2-methoxyphenyl)pyrimidin-4-yl]methoxy}phenyl)propanoic Acid] | equilibrate rapidly in solution to give a 1:1 mixture | 28 | 103.5 (D14) % | 122.7 (d7) % | 37 | 107.7 (D14) % | 184.8 (d2) % | 129 | 10
